Bioassay records as filed in PubChem.
Hits are enriched below; roughly 2.9% of the tested compounds scored in any of these assays.
OX1R antag-1 – blocks the human orexin 1 receptor. O43613. CHO/OX1R cells, Fluo-8 calcium fluorescence, orexin A. inhibition, % at 5 µM. actives 0.43% (n = 330,000);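 active = inhibition above its plate's threshold, mean inhibition of all tested compounds on the plate plus 3 SD, cut at about 37% in these data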
Target sequence (O43613 whole entry, looked up): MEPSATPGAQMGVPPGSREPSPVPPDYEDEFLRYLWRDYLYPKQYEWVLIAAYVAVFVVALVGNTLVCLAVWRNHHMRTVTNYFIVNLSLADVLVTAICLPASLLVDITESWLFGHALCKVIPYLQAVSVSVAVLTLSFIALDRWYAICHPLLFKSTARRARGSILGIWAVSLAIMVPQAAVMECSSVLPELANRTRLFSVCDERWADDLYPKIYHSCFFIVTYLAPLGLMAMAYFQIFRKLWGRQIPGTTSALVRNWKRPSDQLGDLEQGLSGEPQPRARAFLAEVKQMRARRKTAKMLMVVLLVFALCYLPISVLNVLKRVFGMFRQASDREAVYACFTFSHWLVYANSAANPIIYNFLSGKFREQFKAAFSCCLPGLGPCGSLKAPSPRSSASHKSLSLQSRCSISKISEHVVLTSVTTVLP
M1 PAM parental – M1 PAM counterscreen hit in parental CHO-K1 cells | ATP EC20, Fluo-8 calcium fluorescence; 0% at ATP EC20, 100% at ATP max | actives 0.02% (n = 360,000) | activation, % at 3 µM;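 active = activation above the run cutoff, the mean activation of all test compounds plus 3 SD, cut at about 40% in these data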;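 also: peak over basal fluorescence ratio in a 140 s read after ATP addition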
OX1R antag-2 – blocks the human orexin 1 receptor | OX1R-expressing cells, FRET antagonist read-out | inhibition, % at 6.6 µM | actives 1.8% (n = 330,000); in the data active = inhibition mostly above about 38%, no sharp cut-off; inactive = mostly below about 40%
CHO-K1 Ca antag – M1 antagonist counterscreen hit in parental CHO-K1 cells; ATP-induced calcium, Fluo-8 fluorescence; actives 0.6% (n = 360,000); inhibition, % at 3 µM;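 active = inhibition above a per-plate cutoff, the plate's mean sample inhibition plus 3 SD, cut at about 24% in these data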
CHO-K1 Ca ag – M1 agonist counterscreen hit in parental CHO-K1 cells; Fluo-8 calcium fluorescence; scaled to maximal ATP response, vehicle zero; activation, % at 3 µM; actives 0.48% (n = 360,000); in the data active = activation above about 15%;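 also: untransfected CHO-K1 host cells lacking M1 receptor as counterscreen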
CHO parental Ca – signal in parental CHO cells, OX1R antagonist counter-screen | parental CHO-K1, ATP-induced calcium, Fluo-8 fluorescence | inhibition, % at 5.6 µM | actives 0.63% (n = 330,000);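 active = inhibition above that plate's mean sample inhibition plus 3 SD, cut at about 26% in these data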
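Test system: parental CHO cells; detection: calcium-sensitive Fluo-8 fluorescence; evaluation: percent inhibition of calcium signal; also added: ATP as calcium-mobilizing challenge; repeats: one well per compound; control set: ATP-challenged DMSO wells low, unchallenged DMSO wells high; compound: single nominal dose of 5.6 µM per compound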
Numbers stand for hits; - = inactive; . = no result shown.

SMILES	OX1R antag-1	M1 PAM parental	OX1R antag-2	CHO-K1 Ca antag	CHO-K1 Ca ag	CHO parental Ca
COc1ccc(OC)c(CCNC(=O)CCC(=O)N2CCOc3ccc(C)cc32)c1	-	-	39	-	-	-
Cn1cc(C(=O)N2CCN(c3cccc(Cl)c3)CC2)c(=O)c2cc(S(=O)(=O)N3CCOCC3)ccc21	-	-	-	-	-	-
C=C1[C@H](C)CN[C@H]1CCO	.	-	.	-	-	.
CCOC(=O)C1CCN(C(=O)Cn2cnc3sc(C)c(S(=O)(=O)N4CCCCC4)c3c2=O)CC1	-	-	-	-	-	-
N#Cc1c(-c2ccc(Cl)cc2)c(-c2ccc(Cl)cc2)nn(CCOC(=O)CCC(=O)O)c1=O	.	-	.	-	-	.
COc1cc(NC(=O)c2cc3c(C)nc4ccccc4c3o2)cc(OC)c1OC	-	-	-	-	-	-
NC(=O)c1ccc(NC(=O)COc2coc(CN3CCc4ccccc4C3)cc2=O)cc1	-	-	-	-	16	-
COc1ccccc1C(=O)OC(C)CN1CCN(C)CC1 (centres undefined)	-	-	-	-	-	-
CC(C)CN(C(=O)COC(=O)c1ccc(Br)o1)c1c(N)n(Cc2ccccc2)c(=O)[nH]c1=O	-	-	-	-	-	-
NC(=O)c1c(-c2ccc(Cl)cc2Cl)csc1NC(=O)Cc1ccccc1	-	-	58	-	-	56
Cc1cccn2c(=O)c3cc(C(=O)NCc4ccc(F)cc4)c(=N)n(CCCN4CCOCC4)c3nc12	.	-	.	-	-	.
NS(=O)(=O)c1ccc(CCNC(=O)c2ccc3c(c2)N(Cc2ccccc2)CCS3)cc1	-	-	70	-	-	-
Cc1ccc(F)c(NC(=O)c2c(-c3ccccc3)noc2C)c1	-	-	-	-	-	-
CC(c1ccc(O)cc1)(c1ccc(O)cc1)c1ccc(CCBr)cc1	-	-	-	-	18	-
COc1ccc(-n2c3c(c(=O)[nH]c2=O)C(NC(C)=O)(C(F)(F)F)C(=O)N3)cc1 (centres undefined)	-	-	-	-	-	-
CN(C(=O)CCc1nnc(-c2ccc(-c3ccccc3)cc2)o1)C1CCOCC1	-	-	-	-	17.3	-
COc1ccc(CC(N)c2csc(NC(=O)c3cccc(OC(F)(F)F)c3)n2)cc1 (centres undefined)	.	-	.	-	-	.
COc1ccccc1-c1coc2cc(OC(=O)N3CCOCC3)ccc2c1=O	-	-	-	-	-	-
CCCCNC(=S)Nc1ccc(Cl)cc1	-	-	-	30.6	-	-
CC1(C)C(=O)Nc2ccccc2N1C(=O)COC(=O)CNS(=O)(=O)c1ccc(F)c(F)c1F	-	-	-	24	-	-
COC(=O)C(Cc1ccc(OC(=O)c2ccc(Cl)cc2)cc1)N1Cc2ccccc2C1=O (centres undefined)	41	-	-	34	-	53
Cc1cccc(C(=O)OCC(=O)N2CCC(c3ccccc3)=N2)c1O	-	-	-	-	-	-
Cc1noc(C)c1S(=O)(=O)Nc1c(C)n(C)n(-c2ccccc2)c1=O	-	-	-	31	-	-
O=C(Nc1ccc(Br)c2ccccc12)c1ccc2ccccc2c1O	-	-	41	-	18	-
Cc1ccc(C)c(OC(=O)CN2C(=O)c3ccccc3C2=O)c1	-	-	-	-	-	-
SMILES	OX1R antag-1	M1 PAM parental	OX1R antag-2	CHO-K1 Ca antag	CHO-K1 Ca ag	CHO parental Ca
COC(=O)c1ccc2nc(NC(=O)COC(=O)CSc3nc(C)cc(C)n3)sc2c1	-	-	-	-	15	-
Cc1nnc(N2C(=O)c3cccc4c([N+](=O)[O-])ccc(c34)C2=O)s1	-	-	42	-	-	-
O=C(COC(=O)Cc1ccccc1F)NNC(=O)c1ccc([N+](=O)[O-])cc1	-	-	63	-	-	-
CC(Oc1ccccc1)C(=O)Nc1ccc(C(N)=O)cc1 (centres undefined)	-	-	-	-	-	-
Cc1sc2ncnc(NCc3cccs3)c2c1C	-	-	-	-	-	36
CC(=O)C[C@@H](O)CC(=O)[C@@H]1OC(=O)CCCCCCCc2ccccc21	-	-	-	-	-	-
COc1ccc2c(c1)Cc1sc(NC(=O)c3cccs3)nc1-2	-	-	68	-	-	-
CC(=O)Oc1ccc2c(c1)O/C(=C\c1ccncc1)C2=O	-	-	-	-	18	-
COc1cccc(CNC(=O)c2cc3c(C)nc4ccccc4c3o2)c1	-	-	-	-	-	-
Cc1ccc(C)c(NC(=O)c2ccccc2NS(=O)(=O)c2cc([N+](=O)[O-])ccc2C)c1	-	-	55	-	-	-
O=C(CSc1nnc2ccc(-c3cccnc3)nn12)Nc1ccccc1F	-	-	-	-	-	-
CNC(=S)NNC(=O)c1cn(C)nc1C	-	-	-	24	-	-
